Results reported in ChEMBL document CHEMBL1134398, “Synthesis, structure-activity relationships, and pharmacokinetic profiles of nonpeptidic difluoromethylene ketones as novel inhibitors of human chymase” (J Med Chem, 2001).
pKi: −log10 of the molar value. Blank lines part the entries; values can stand above or below the compound they belong to. Calls of active or inactive are those of the source. The rule behind the calls is not given here.

Assays:
Chymase = target: T1, Chymase (Homo sapiens, UniProt P23946); experiment: In vitro inhibitory activity was determined against human heart chymase
T1 sequence (P23946 whole entry): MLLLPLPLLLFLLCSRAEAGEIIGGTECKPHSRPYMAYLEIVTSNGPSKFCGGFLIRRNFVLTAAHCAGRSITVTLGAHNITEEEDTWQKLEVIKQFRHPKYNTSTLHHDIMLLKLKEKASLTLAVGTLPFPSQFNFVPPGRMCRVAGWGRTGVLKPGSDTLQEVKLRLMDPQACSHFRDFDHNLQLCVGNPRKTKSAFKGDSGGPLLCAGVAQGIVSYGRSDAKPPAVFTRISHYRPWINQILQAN

[1] = Bioavailability administered orally at a dose of 10 mg/kg to rats; format: ADME, organism-based; conditions: rat, in vivo, po, read-out: BA
Method in brief: (§1)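 10 mg/kg by gavage to fasted male rats (suspension 10 mg/mL, 0.5% HPMC) or male beagles (solution 2.5 mg/mL, DMSO–PEG-400–1 M HCl–saline 2:38:10:50), n=3. Plasma sampled up to 24 h, assayed by LC–MS/MS. Cmax and Tmax taken from measured values. BA = (AUCpo×dose iv)/(AUCiv×dose po)×100, using 1 mg/kg iv.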

[2] = Plasma administration to rats; format: ADME, organism-based; conditions: rat
Method in brief: (§2)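 Male Sprague–Dawley rats (204–222 g) and male beagles (11.4–12.5 kg), n=3 each, fasted 18 h before and 4 h after dosing. Plasma sampled up to 24 h, quantified by LC–MS/MS with internal standard. AUC 0–infinity.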

Cathepsin G = target: T2, Cathepsin G (Homo sapiens, UniProt P08311); experiment: Inhibitory activity against human cathepsin G
T2 sequence (P08311 whole entry): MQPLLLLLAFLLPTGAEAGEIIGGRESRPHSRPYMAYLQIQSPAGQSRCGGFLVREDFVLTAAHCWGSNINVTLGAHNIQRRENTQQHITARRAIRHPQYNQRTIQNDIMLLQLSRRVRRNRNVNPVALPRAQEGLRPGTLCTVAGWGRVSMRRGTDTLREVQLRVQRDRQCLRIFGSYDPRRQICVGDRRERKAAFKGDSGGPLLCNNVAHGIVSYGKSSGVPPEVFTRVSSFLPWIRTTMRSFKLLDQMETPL
Method in brief: (§3)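 Chymotrypsin-type assay: purified enzyme hydrolyzes succinyl-Ala-Ala-Pro-Phe-p-nitroanilide, with p-nitroaniline release followed at 405 nm. Ki derived, as means ± SEM of three independent experiments. Human heart chymase was a purified preparation.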

[3] = target: Angiotensin-converting enzyme (Homo sapiens) (UniProt P12821); experiment: Inhibitory activity against human angiotensin I converting enzyme (10 uM); No inhibition
[4] = target: Prothrombin (Homo sapiens) (UniProt P00734); experiment: Inhibitory activity against human plasma thrombin (10 uM); No inhibition; format: cell-free
[5] = Pharmacokinetic parameter AUC after intravenous administration to dogs; format: ADME, organism-based, Canis lupus familiaris; conditions: dog, in vivo; method in brief: as §2
[6] = Maximum plasma concentration after oral administration to dogs at a dose of 10 mg/kg; format: ADME, organism-based, Canis lupus familiaris; set-up: dose 10 mg/kg, route oral; conditions: dog; method in brief: as §1
[7] = target: T3, Neutrophil elastase (Homo sapiens) (UniProt P08246); experiment: Inhibitory activity against human leukocyte elastase (10 uM); No inhibition
T3 sequence (whole entry): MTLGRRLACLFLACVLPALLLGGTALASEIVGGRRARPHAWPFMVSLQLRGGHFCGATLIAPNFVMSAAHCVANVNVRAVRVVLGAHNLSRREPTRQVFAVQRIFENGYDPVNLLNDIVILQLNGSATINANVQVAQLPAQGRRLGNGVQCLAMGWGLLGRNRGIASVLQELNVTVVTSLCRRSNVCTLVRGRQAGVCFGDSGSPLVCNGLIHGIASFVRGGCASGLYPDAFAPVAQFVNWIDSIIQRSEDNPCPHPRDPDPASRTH

[8] = Half life was evaluated after intravenous administration to rats; format: ADME, organism-based; conditions: rat, in vivo; method in brief: as §2
[9] = Half life was evaluated after intravenous administration to dogs; format: ADME, organism-based, Canis lupus familiaris; conditions: dog, in vivo; method in brief: as §2
[10] = Time to reach Cmax after oral administration to dogs; format: ADME, organism-based, Canis lupus familiaris; conditions: dog, in vivo; method in brief: as §1
[11] = Pharmacokinetic parameter AUC after oral administration to rats; format: ADME, organism-based; conditions: rat, in vivo; method in brief: as §1
[12] = (§4) Steady state volume of distribution was determined; format: ADME, organism-based; conditions: rat, in vivo; read-out: Vdss; method in brief: as §2
[13] = Maximum plasma concentration after oral administration to rats; format: ADME, organism-based; set-up: route oral; conditions: rat; method in brief: as §1
[14] = Bioavailability administered orally at a dose of 10 mg/kg to dogs; format: ADME, organism-based, Canis lupus familiaris; conditions: dog, in vivo, po, read-out: BA; method in brief: as §1
[15] = Time to reach Cmax after oral administration to rats; format: ADME, organism-based; conditions: rat, in vivo; method in brief: as §1
Mast cell protease 9 = target: T4, Mast cell protease 9 (Mus musculus, UniProt O35164); experiment: Inhibitory activity against mouse peritoneal chymase; method in brief: as §3
T4 sequence (O35164 whole entry): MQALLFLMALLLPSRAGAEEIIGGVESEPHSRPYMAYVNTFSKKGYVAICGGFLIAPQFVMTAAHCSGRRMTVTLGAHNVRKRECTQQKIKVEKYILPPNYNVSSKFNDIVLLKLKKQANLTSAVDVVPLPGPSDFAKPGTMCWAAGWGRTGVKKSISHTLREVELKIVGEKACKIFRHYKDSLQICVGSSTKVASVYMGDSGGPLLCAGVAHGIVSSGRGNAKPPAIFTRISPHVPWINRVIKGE

[16] = as §4; format: ADME, organism-based, Canis lupus familiaris; conditions: dog, in vivo; read-out: Vdss; method in brief: as §2
[17] = Pharmacokinetic parameter AUC after intravenous administration to rats; format: ADME, organism-based; conditions: rat, in vivo; method in brief: as §2
[18] = Pharmacokinetic parameter AUC after oral administration to dogs; format: ADME, organism-based, Canis lupus familiaris; conditions: dog, in vivo; method in brief: as §1
[19] = Plasma administration to dogs; format: ADME, organism-based, Canis lupus familiaris; conditions: dog; method in brief: as §2
[20] = The selectivity was determined for chymotrypsin to that of chymase

Angiotensin-converting enzyme (Homo sapiens), sequence (P12821 whole entry): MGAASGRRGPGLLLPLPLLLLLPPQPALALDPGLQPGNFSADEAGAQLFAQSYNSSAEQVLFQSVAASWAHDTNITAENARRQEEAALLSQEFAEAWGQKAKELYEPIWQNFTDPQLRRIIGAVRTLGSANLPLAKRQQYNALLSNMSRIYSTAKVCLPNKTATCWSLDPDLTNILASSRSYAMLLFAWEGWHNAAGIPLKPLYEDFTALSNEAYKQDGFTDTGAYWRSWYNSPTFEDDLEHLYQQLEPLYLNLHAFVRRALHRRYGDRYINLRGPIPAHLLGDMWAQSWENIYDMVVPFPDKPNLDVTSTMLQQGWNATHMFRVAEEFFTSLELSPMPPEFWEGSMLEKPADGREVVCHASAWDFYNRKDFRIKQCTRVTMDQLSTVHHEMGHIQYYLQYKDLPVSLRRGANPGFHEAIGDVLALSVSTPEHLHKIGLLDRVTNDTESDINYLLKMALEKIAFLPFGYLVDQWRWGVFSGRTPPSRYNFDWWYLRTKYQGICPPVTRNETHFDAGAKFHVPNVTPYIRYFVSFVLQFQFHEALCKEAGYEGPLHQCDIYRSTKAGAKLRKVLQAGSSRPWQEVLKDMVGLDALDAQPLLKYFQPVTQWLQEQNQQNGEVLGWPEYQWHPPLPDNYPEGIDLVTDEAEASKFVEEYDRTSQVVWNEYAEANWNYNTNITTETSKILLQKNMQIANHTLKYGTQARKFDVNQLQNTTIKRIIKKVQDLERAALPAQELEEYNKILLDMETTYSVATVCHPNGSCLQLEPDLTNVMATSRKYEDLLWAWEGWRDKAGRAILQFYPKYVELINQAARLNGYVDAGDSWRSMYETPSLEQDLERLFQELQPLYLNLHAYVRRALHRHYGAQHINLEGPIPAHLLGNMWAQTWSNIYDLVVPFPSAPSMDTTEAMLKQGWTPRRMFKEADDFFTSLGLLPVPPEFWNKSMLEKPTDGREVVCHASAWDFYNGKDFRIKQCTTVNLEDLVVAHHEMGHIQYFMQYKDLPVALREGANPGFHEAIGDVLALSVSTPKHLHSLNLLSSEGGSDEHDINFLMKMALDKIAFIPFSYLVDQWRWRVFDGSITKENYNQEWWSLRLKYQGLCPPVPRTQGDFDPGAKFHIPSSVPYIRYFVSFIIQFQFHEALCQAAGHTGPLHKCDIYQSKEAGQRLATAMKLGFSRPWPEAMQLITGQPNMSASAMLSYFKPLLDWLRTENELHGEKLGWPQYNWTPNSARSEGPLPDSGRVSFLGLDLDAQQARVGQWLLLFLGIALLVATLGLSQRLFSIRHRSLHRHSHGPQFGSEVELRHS

pKi (Chymase): 8.01
Structure (SMILES): Cc1cccc(-c2ncc(N)c(=O)n2CC(=O)NC(Cc2ccccc2)C(=O)C(F)(F)C(=O)Nc2cccc(C(=O)O)c2)c1 (stereo unspecified)

pKi (Chymase): 7.99
Structure (SMILES): Cc1cccc(-c2ncc(N)c(=O)n2CC(=O)NC(Cc2ccccc2)C(=O)C(F)(F)C(=O)NCC(=O)N2CCCCC2)c1 (stereo unspecified)

pKi (Chymase): 7.30
Structure (SMILES): Cc1cccc(-c2ncc(N)c(=O)n2CC(=O)NC(Cc2ccccc2)C(=O)C(F)(F)F)c1 (stereo unspecified)

pKi (Chymase): 7.47
Structure (SMILES): CCN(CC)C(=O)CCNC(=O)C(F)(F)C(=O)C(Cc1ccccc1)NC(=O)Cn1c(-c2cccc(C)c2)ncc(N)c1=O (stereo unspecified)

pKi (Chymase): 8.03
Structure (SMILES): CCN(CC)C(=O)CNC(=O)C(F)(F)C(=O)C(Cc1ccccc1)NC(=O)Cn1c(-c2cccc(C)c2)ncc(N)c1=O (stereo unspecified)

pKi (Chymase): 7.13
Structure (SMILES): Nc1cnc(-c2cccnc2)n(CC(=O)NC(Cc2ccccc2)C(=O)C(F)(F)C(=O)NCc2ccccc2)c1=O (stereo unspecified)

bioavailability [1]: 17%
clearance [2]: 2.28 mL/min/kg
pKi (Cathepsin G): 5.86
NI [3]: inactive
NI [4]: inactive
AUC [5]: 5720 ng·h/mL
Cmax [6]: 7320 ng/mL
NI [7]: inactive
half-life [8]: 2.1 h
half-life [9]: 1.4 h
Tmax [10]: 0.7 h
AUC [11]: 12100 ng·h/mL
Vd [12]: 0.369 L/kg
Cmax [13]: 1520 ng/mL
bioavailability [14]: 32%
Tmax [15]: 1.3 h
pKi (Mast cell protease 9): 5.90
Vd [16]: 0.257 L/kg
AUC [17]: 7330 ng·h/mL
AUC [18]: 18500 ng·h/mL
clearance [19]: 3.25 mL/min/kg
Structure (SMILES): Nc1cnc(-c2cccc(Cl)c2)n(CC(=O)NC(Cc2ccccc2)C(=O)C(F)(F)C(=O)NCc2ccccc2)c1=O (stereo unspecified)

Selectivity [20]: 120
pKi (Chymase): 7.92
Structure (SMILES): Cc1cccc(-c2ncc(N)c(=O)n2CC(=O)NC(Cc2ccccc2)C(=O)C(F)(F)C(=O)NCC(N)=O)c1 (stereo unspecified)

pKi (Chymase): 7.77
Structure (SMILES): Cc1cccc(-c2ncc(N)c(=O)n2CC(=O)NC(Cc2ccccc2)C(=O)C(F)(F)C(=O)NCC(=O)O)c1 (stereo unspecified)

pKi (Chymase): 7.99
Structure (SMILES): COC(=O)CNC(=O)C(F)(F)C(=O)C(Cc1ccccc1)NC(=O)Cn1c(-c2cccc(C)c2)ncc(N)c1=O (stereo unspecified)

pKi (Chymase): 7.73
Structure (SMILES): CCCCCNC(=O)C(F)(F)C(=O)C(Cc1ccccc1)NC(=O)Cn1c(-c2cccc(C)c2)ncc(N)c1=O (stereo unspecified)

pKi (Chymase): 7.80
Structure (SMILES): Nc1cnc(-c2cccc(F)c2)n(CC(=O)NC(Cc2ccccc2)C(=O)C(F)(F)C(=O)NCc2ccccc2)c1=O (stereo unspecified)

pKi (Chymase): 7.78
Structure (SMILES): Cc1cccc(-c2ncc(N)c(=O)n2CC(=O)NC(Cc2ccccc2)C(=O)C(F)(F)C(=O)Nc2ccc(C(=O)O)cc2)c1 (stereo unspecified)

pKi (Chymase): 7.04
Structure (SMILES): CNC(=O)C(F)(F)C(=O)C(Cc1ccccc1)NC(=O)Cn1c(-c2cccc(C)c2)ncc(N)c1=O (stereo unspecified)

pKi (Chymase): 8.45
Structure (SMILES): Cc1cccc(-c2ncc(N)c(=O)n2CC(=O)NC(Cc2ccccc2)C(=O)C(F)(F)C(=O)NCC(=O)N2CCCCCC2)c1 (stereo unspecified)

pKi (Chymase): 6.31
Structure (SMILES): Cc1cccc(-c2ncc(N)c(=O)n2CC(=O)NC(Cc2ccccc2)C(=O)C(F)(F)C(=O)N(C)C)c1 (stereo unspecified)

pKi (Chymase): 7.49
Structure (SMILES): Nc1cnc(-c2ccccc2)n(CC(=O)NC(Cc2ccccc2)C(=O)C(F)(F)C(=O)NCc2ccccc2)c1=O (stereo unspecified)

pKi (Chymase): 7.54
Structure (SMILES): Cc1cccc(-c2ncc(N)c(=O)n2CC(=O)NC(Cc2ccccc2)C(=O)C(F)(F)C(=O)NCc2cccnc2)c1 (stereo unspecified)

pKi (Chymase): < 5.00
Structure (SMILES): Cc1cccc(-c2ncc(N)c(=O)n2CC(=O)NC(Cc2ccccc2)C(=O)C(F)(F)C(=O)O)c1 (stereo unspecified)

Selectivity [20]: 114
pKi (Chymase): 7.77
Structure (SMILES): Cc1cccc(-c2ncc(N)c(=O)n2CC(=O)NC(Cc2ccccc2)C(=O)C(F)(F)C(=O)NCc2ccccc2)c1 (stereo unspecified)

pKi (Chymase): 7.86
Structure (SMILES): COc1cccc(-c2ncc(N)c(=O)n2CC(=O)NC(Cc2ccccc2)C(=O)C(F)(F)C(=O)NCc2ccccc2)c1 (stereo unspecified)

pKi (Chymase): 8.11
Structure (SMILES): CCNC(=O)CNC(=O)C(F)(F)C(=O)C(Cc1ccccc1)NC(=O)Cn1c(-c2cccc(C)c2)ncc(N)c1=O (stereo unspecified)

pKi (Chymase): < 5.00
Structure (SMILES): CCOC(=O)C(F)(F)C(=O)C(Cc1ccccc1)NC(=O)Cn1c(-c2cccc(C)c2)ncc(N)c1=O (stereo unspecified)

Selectivity [20]: 7.45
pKi (Chymase): 6.36
Structure (SMILES): Nc1cnc(-c2ccc(F)cc2)n(CC(=O)NC(Cc2ccccc2)C(=O)C(F)(F)C(=O)NCc2ccccc2)c1=O (stereo unspecified)

pKi (Chymase): 7.88
Structure (SMILES): Cc1cccc(-c2ncc(N)c(=O)n2CC(=O)NC(Cc2ccccc2)C(=O)C(F)(F)C(N)=O)c1 (stereo unspecified)

Selectivity [20]: 62.2
pKi (Chymase): 7.64
Structure (SMILES): Cc1cccc(-c2ncc(N)c(=O)n2CC(=O)NC(Cc2ccccc2)C(=O)C(F)(F)C(=O)NCCC(=O)O)c1 (stereo unspecified)

pKi (Chymase): 7.07
Structure (SMILES): Nc1cnc(-c2ccncc2)n(CC(=O)NC(Cc2ccccc2)C(=O)C(F)(F)C(=O)NCc2ccccc2)c1=O (stereo unspecified)
